Hits are enriched below; roughly 2.2% of the tested compounds scored in any of these assays.
NR2E3 ag-1: human photoreceptor-specific nuclear receptor agonism; 360,000 tested, 0.35% active; CHO-S Gal4-NCOR/VP16-NR2E3 two-hybrid, luciferase; inhibition of corepressor binding, % at 3.98 µM; AID 602229;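 active means inhibition above the mean of all tested compounds plus 3 SD, cut at about 70% in these data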;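 further: 0% = DMSO with NR2E3 transfected cells and 100% = cells lacking NR2E3 construct; higher means lower luciferase signal from less NR2E3 corepressor binding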
Target sequence (Q9Y5X4 whole entry, looked up, the tested form may be a part): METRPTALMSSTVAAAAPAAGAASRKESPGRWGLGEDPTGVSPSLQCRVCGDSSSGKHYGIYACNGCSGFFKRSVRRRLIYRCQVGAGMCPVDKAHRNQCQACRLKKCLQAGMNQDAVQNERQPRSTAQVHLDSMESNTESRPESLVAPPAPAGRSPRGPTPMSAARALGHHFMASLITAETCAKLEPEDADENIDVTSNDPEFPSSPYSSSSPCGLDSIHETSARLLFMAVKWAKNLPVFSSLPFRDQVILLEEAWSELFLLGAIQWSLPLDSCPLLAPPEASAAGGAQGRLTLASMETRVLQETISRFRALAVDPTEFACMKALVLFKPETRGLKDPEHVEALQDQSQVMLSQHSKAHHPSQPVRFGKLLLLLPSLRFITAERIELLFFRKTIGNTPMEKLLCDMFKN
Jurkat NFkB inh: inhibitors of the PMA/ionomycin-induced NF-kB reporter in Jurkat cells | PMA/ionomycin-induced NF-kB luciferase reporter, luminescence | inhibition, % at 4 µM | 330,000 tested, 0.53% active; in the data active means inhibition above about 50%
697 NFkB inh: inhibitors of the PMA/ionomycin-induced NF-kB reporter in 697 B cells | 330,000 tested, 0.33% active | 697 B-cell NF-kB luciferase reporter, 16 h | inhibition, % at 4 µM; in the data active means inhibition above about 35%
FGF22 binding-1: shifts melting point of recombinant human FGF22 | activity (Tm shift, normalised), % at 9.99 µM | 340,000 tested, 1.5% active | Q9HCT0 | recombinant FGF22 thermal shift, SYPRO orange fluorescence; percent of sucrose octasulfate shift, DMSO zero;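 active means mean Tm shift, scaled 0 neutral to 100 positive control, at about 1.3% or above, every replicate too, limit read from the data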
Target sequence (Q9HCT0 whole entry, looked up): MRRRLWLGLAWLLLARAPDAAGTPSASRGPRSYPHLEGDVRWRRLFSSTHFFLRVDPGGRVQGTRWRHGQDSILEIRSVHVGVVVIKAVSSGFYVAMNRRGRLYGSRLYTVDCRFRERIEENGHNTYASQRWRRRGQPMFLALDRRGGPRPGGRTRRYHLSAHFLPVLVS
NR2E3 ag-2: NR2E3 (human) agonism; Q9Y5X4; GST-NR2E3/biotin-RetCOR TR-FRET, 1536-well; inhibition of corepressor binding, % at 4.78 µM; 320,000 tested, 0.12% active; AID 2300;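 active means percent inhibition above the cutoff of mean plus 3 SD of all tested compounds, set per screening campaign, cut at about 20% in these data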;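 further: 0% = DMSO wells and 100% = biotin wells as full block of FRET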
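System: GST-tagged NR2E3 plus biotinylated RetCOR corepressor; Amount: 1.35 nM GST-tagged NR2E3 final; Dosing: single nominal compound dose of 4.8 µM; Schedule: 5 h incubation at 4 °C; Technique: TR-FRET with europium anti-GST and streptavidin-D2, 340 nm excitation; Controls: biotin wells as high control, 0.6% DMSO wells as low control.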
miR-122 sensor: miR-122 inhibition in Huh7 cells; Huh7 miR-122 Renilla luciferase sensor, 48 h; neutral wells = 0, positive control = 100; activation (reporter increase), % at 12.5 µM; 340,000 tested, 0.3% active; AID 602342;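 active means mean replicate activation score at least 90 and every replicate individually at or above 90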;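 further: higher luciferase means less miR-122 activity so hits act as miR-122 inhibitors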
697 NFkB conf: lowers PMA/ionomycin-induced NF-kB signal in 697 B cells. AID 449746. 697 B-cell NF-kB luciferase, 16 h. inhibition, % at 4 µM. shares compounds with 697 NFkB inh. 2,000 tested, 35% active; in the data active means inhibition mostly above about 28%, no sharp cut-off; inactive means mostly below about 22%
NR2E3 ag confirm: confirmation of human NR2E3 agonists | shares compounds with NR2E3 ag-1 | inhibition, % at 3.98 µM | 2,300 tested, 51% active | AID 624378 | CHO-S mammalian two-hybrid NR2E3-NCOR, luciferase luminescence;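 active means average inhibition above a cutoff equal to the mean inhibition of all tested compounds plus one SD, cut at about 70% in these data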;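 further: 0% = DMSO in NR2E3 cells and 100% = DMSO in cells lacking NR2E3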
GAL4-VP16 luc: GAL4-VP16 reporter inhibition in NR2E3 agonist counterscreen. shares compounds with NR2E3 ag-1. CHO-S GAL4-VP16 luciferase reporter, luminescence. inhibition, % at 3.98 µM. 2,300 tested, 29% active;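 active means mean inhibition above a cutoff equal to the average over all tested compounds plus one standard deviation, cut at about 70% in these data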;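 further: luciferase from a UAS reporter driven by GAL4-VP16 transactivation; 0% = DMSO with VP16-transfected cells and 100% = DMSO with cells lacking VP16; higher means less reporter light so more repression of VP16 activity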
FGF22 binding-2: binds human FGF22 shifting its melting temperature; shares compounds with FGF22 binding-1; recombinant FGF22 thermal shift, SYPRO orange fluorescence; thermal shift activity, °C (ΔTm) at 38 µM; 1,000 tested, 2% active; AID 720646;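 active means fitted rise in melting shift crosses a set limit at or below the top valid dose tested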
TSA no protein: compound-only SYPRO artifact for FGF22 binders. shares compounds with FGF22 binding-1. AC50, µM (titrated, usually from 38 µM). 1,000 tested, 2% active. AID 743019. compound-only SYPRO orange thermal shift counter-screen, no protein;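 active means rising signal whose fitted curve reaches the 0.54 level within the top valid dose, showing a melting point, actives reach about 13 µM in these data; inactive means the rest, including activity in the opposite direction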; further: value is where the raw curve crosses a fixed level and not half-maximal
Numbers without * were called inactive; i = inactive; . = no result given; [ ] = dose if it differs, or a comment.

SMILES | NR2E3 ag-1 | Jurkat NFkB inh | 697 NFkB inh | FGF22 binding-1 | NR2E3 ag-2 | miR-122 sensor | NR2E3 ag confirm | GAL4-VP16 luc | others
COc1ccc(-c2nsc3c(N4CCCCC4)ncnc23)cc1 | 57 | -3 | -217 | . | -6 | 0 | 17 | -13
O=C(N[C@H]1CC[C@@H](CCn2cc(-c3ccccn3)nn2)O[C@H]1CO)c1ccncc1 | . | . | . | 0 | . | . | . | .
CC(C)(C)c1ccc(-c2noc(CCC(=O)NCc3ccco3)n2)cc1 | 77* | -48 | 96* | 0 | 4 | . | 74* | 79* | 697 NFkB conf=94*
Cc1cc(NS(=O)(=O)c2ccc(NS(=O)(=O)c3ccc(CC(C)C)cc3)cc2)nc(C)n1 | -13 | -10 | 6 | 1 | -2 | . | . | .
CC1(C(=O)Nc2ccc(Cl)c(Cl)c2)CCN1C(=O)CC(c1ccccc1)c1ccccc1 (centres undefined) | 13 | . | . | 0 | . | -2 | . | .
CCCC(=O)Nc1ccc2c(c1)C(=O)N(C)C[C@H](OC)[C@H](C)CN[C@@H](C)CO2 | . | . | . | 0 | . | 1[16.7 µM] | . | .
O=C(Nc1nc(-c2ccccc2)cs1)c1ccccc1NS(=O)(=O)c1ccc(F)cc1 | 95* | 13 | 47* | . | 4 | . | 99* | 85* | 697 NFkB conf=52*
COc1ccc(NC(=O)c2ccc(-c3ccccc3)cc2)cc1NS(=O)(=O)c1ccc(F)cc1 | 69 | 10 | 16 | . | 0 | . | -5 | 21
COc1ccc(S(=O)(=O)NC2CCCCCC2)c(OC)c1 | -13 | 1 | -6 | 0 | -2 | 29 | . | .
Cc1ccc(C2(c3ccc(C)cc3)CC2C(=O)Nc2ccc([N+](=O)[O-])cc2O)cc1 (centres undefined) | 100* | 23 | 97* | . | 0 | . | 99* | 90* | 697 NFkB conf=97*
COc1cccc(N2CCN(c3ncnc4c3[nH]c3ccc(F)cc34)CC2C)c1 (centres undefined) | 109* | 10 | 71* | . | 1 | -32 | 101* | 100* | 697 NFkB conf=91*
COc1ccc(N/N=C(\C#N)C(=N)N2CCCCC2)cc1 | -89 | -44 | -54 | . | -4 | . | . | .
O=C(c1ccccc1)c1ccc(O)cc1O | -29 | -8 | 2 | -2 | 0 | -2 | . | .
Cc1ccc(/C=C2\SC(=S)N(CCCC(=O)Nc3cccc(C(=O)O)c3)C2=O)cc1 | 85* | -4 | 76* | 0 | 2 | -11 | 40 | 89* | 697 NFkB conf=88*
C[C@@H]1CN([C@@H](C)CO)C(=O)c2cc(NC(=O)Cc3ccccc3)ccc2O[C@@H](C)CCCCO[C@@H]1CN(C)C(=O)NC1CCCCC1 | . | . | . | 0 | . | 18[16.7 µM] | . | .
CN(C)c1ccc(C(O)Cc2nc3ccccc3n2C)cc1 (centres undefined) | -13 | -107 | -269 | 0 | -1 | 2 | . | . | 697 NFkB conf=-289
Cc1nn(C(C)(C)C)c(C)c1/C=N/OC(=O)Nc1ccc(Cl)c(Cl)c1 | 92* | 11 | 52* | 0 | -2 | 3 | 36 | 96* | 697 NFkB conf=69*
CC(=O)Nc1ccc(S(=O)(=O)Oc2ccc(C(=S)N3CCCCC3)cc2)cc1 | 55 | 41 | -8 | . | -4 | . | 70* | 62
O=C1CC(C(=O)Nc2cccc(F)c2)n2c(nc3ccccc32)N1 (centres undefined) | -2 | -2 | 35* | 0 | 0 | 2 | . | . | 697 NFkB conf=-6
Cn1cc([N+](=O)[O-])c(C(=O)Nc2ccc(-c3nc4ccccc4[nH]3)cc2)n1 | -91 | -97 | -58 | 0 | 1 | . | . | .
CC(C)[C@@H]1COCc2cn(nn2)CC[C@H](C)C(=O)N1 | . | . | . | 0 | . | . | . | .
Cc1ccc(C=C2SC(=S)N(CCCC(=O)Nc3cccc(C(=O)O)c3)C2=O)cc1 | 73* | . | . | 0 | . | 1 | 32 | 88*
Cc1c(NC(=O)c2ccc(C(=O)Nc3c(C)n(C)n(-c4ccccc4)c3=O)cc2)c(=O)n(-c2ccccc2)n1C | -8 | -5 | -25 | 0 | 0 | -1 | . | .
Cc1nn(C)c(C)c1CN(C)S(=O)(=O)c1ccc2ccccc2c1 | 85* | 47 | 82* | . | 1 | 4 | 96* | 86* | 697 NFkB conf=72*
CC(C)(C)[C@H]1C=C(C(=O)Nc2ccccc2)O[C@@H](OCCCCO)C1 | 65 | -51 | -49 | -1 | 0 | 12 | -3 | -48
SMILES | NR2E3 ag-1 | Jurkat NFkB inh | 697 NFkB inh | FGF22 binding-1 | NR2E3 ag-2 | miR-122 sensor | NR2E3 ag confirm | GAL4-VP16 luc | others
CC(=O)N1[C@H](CN(CC2CCC2)C(=O)CC2CC2)[C@@H](c2ccccc2)[C@@H]1CO | . | . | . | 0 | . | 0[16.7 µM] | . | .
C[C@H](CO)N1C[C@H](C)[C@H](CN(C)Cc2ccc(C(=O)O)cc2)OCCCC[C@H](C)Oc2ccc(NC(=O)Cc3ccccc3)cc2C1=O | . | . | . | 0 | . | 3[16.7 µM] | . | .
COc1ccc(NS(=O)(=O)c2ccc(-n3nnc4ccccc43)c([N+](=O)[O-])c2)cc1 | 54 | 12 | 1 | 0 | -1 | 44 | 45 | 45
Oc1cc(O)cc(-c2cc3ccc(O)cc3o2)c1 | -129 | -74 | 38* | 2.1* | 3 | 6 | . | . | 697 NFkB conf=35*;FGF22 binding-2=0.007;TSA no protein=i
Nc1nn(-c2ccccc2)c(N)c1N=Nc1ccc2c(c1)OCO2 | -177 | -10 | -270 | . | -2 | . | . | . | 697 NFkB conf=-220
CCC(=O)N1C[C@@H](O)COC[C@@H]2O[C@@H](CC(=O)NCc3ccccc3Cl)CC[C@H]21 | . | . | . | 0 | . | 5[16.7 µM] | . | .
Cc1ccc(C(=O)Nc2ccc3ccccc3c2)cc1 | -90 | -112 | -368 | 0 | 0 | -11 | . | . | 697 NFkB conf=-447
O=C(NCc1ccccn1)c1cc(-c2ccc(-c3ccccc3)cc2)nc2ccccc12 | -122 | -53 | i | 0 | 4 | -8 | . | . | 697 NFkB conf=i
CSc1ccc(-c2nc(CSCC(=O)NC3CC3)c(C)o2)cc1 | 100* | -2 | 90* | 0 | 4 | -3 | 85* | 84* | 697 NFkB conf=49*
COc1ccc(C)cc1NC(=S)NN1CCN(C)CC1 | 10 | -3 | 9 | 0 | 3 | . | . | .

Source: PubChem BioAssay (several laboratories)
